High-throughput results: PubChem, The Scripps Research Institute Molecular Screening Center
In the library only some 4.5% were active in any assay of this set; here they are far more common.
CHO parental Ca – signal in parental CHO cells, OX1R antagonist counter-screen; parental CHO-K1, ATP-induced calcium, Fluo-8 fluorescence; inhibition, % at 5.6 µM; 330,000 tested, 0.63% active; AID 463079;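 active = inhibition above that plate's mean sample inhibition plus 3 SD, cut at about 26% in these data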;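 note: 0% = ATP-challenged DMSO wells and 100% = DMSO wells without ATP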
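material = parental CHO cells | also added = ATP as calcium-mobilizing challenge | dosing = single point at 5.6 µM | detection = intracellular calcium via Fluo-8 no-wash fluorescent dye | read-out = % inhibition | benchmarks = low control ATP plus DMSO, high control DMSO only | repeats = one well per compound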
OX1R antag-1 – human HCRTR1 antagonism | inhibition, % at 5 µM | O43613 | CHO/OX1R cells, Fluo-8 calcium fluorescence, orexin A | 330,000 tested, 0.43% active;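 active = inhibition above its plate's threshold, mean inhibition of all tested compounds on the plate plus 3 SD, cut at about 37% in these data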;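 note: 0% = orexin A challenge wells and 100% = SB-334867-A antagonist wells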
Target sequence (O43613 whole entry, looked up): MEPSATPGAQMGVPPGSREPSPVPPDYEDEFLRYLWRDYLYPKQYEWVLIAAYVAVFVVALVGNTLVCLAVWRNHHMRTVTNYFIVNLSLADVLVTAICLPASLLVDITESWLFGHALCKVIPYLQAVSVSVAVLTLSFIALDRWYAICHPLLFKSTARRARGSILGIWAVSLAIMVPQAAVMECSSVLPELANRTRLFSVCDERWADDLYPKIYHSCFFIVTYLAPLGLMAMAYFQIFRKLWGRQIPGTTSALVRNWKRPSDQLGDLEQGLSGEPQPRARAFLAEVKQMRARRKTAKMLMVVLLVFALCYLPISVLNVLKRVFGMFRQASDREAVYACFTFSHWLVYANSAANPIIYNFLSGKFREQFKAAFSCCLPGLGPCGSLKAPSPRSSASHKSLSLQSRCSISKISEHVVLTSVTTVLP
OX1R antag-2 – antagonists of human orexin 1 receptor (OX1R); O43613; OX1R-expressing cells, FRET antagonist read-out; inhibition, % at 6.6 µM; 330,000 tested, 1.8% active; in the data active = inhibition mostly above about 38%, no sharp cut-off; inactive = mostly below about 40%;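 note: 0% = agonist challenge alone and 100% = reference antagonist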
TAAR1 antagonist – antagonists of human TAAR1; inhibition, % at 3 µM; CHO RD-HGA16 TAAR1, Fluo-8 calcium fluorescence, antagonist; AID 624466; 360,000 tested, 1.5% active; Q96RJ0;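 active = inhibition above a per-plate cutoff, the mean inhibition of test compounds on that plate plus 3 SD, cut at about 49% in these data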;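 note: 0% = DMSO plus EC80 beta-PEA response and 100% = DMSO alone without agonist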
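Material: CHO RD-HGA16 cells bearing hTAAR1; compound dosing: one-point dosing, 3 µM nominal final; schedule: dye loading 75 min at 37 °C, then 30 min room temperature; measured by: calcium fluorescence with Fluo-8; control set: vehicle and agonist controls; replication: n of 1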
GPR7 antag – antagonists of human GPR7 (neuropeptides B/W receptor 1) | P48145 | GPR7-expressing cells, fluorescence antagonist assay | inhibition, % at 4.4 µM | 290,000 tested, 1.1% active; in the data active = inhibition above about 16%, passing the limit was not always enough;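 note: cells stimulated with the agonist NPW; 0% = agonist with vehicle and 100% = vehicle without agonist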
Target sequence (P48145 whole entry, looked up): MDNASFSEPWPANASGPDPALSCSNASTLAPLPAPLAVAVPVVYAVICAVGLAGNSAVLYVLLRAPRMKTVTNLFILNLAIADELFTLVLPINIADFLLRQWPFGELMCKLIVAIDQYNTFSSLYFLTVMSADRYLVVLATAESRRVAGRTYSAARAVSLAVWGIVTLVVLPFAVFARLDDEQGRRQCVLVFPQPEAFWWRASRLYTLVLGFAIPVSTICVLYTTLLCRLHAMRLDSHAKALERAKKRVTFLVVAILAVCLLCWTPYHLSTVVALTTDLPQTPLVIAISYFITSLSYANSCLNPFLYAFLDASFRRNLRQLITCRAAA
TAAR1 agonist – agonists of human TAAR1; CHO RD-HGA16 TAAR1, Fluo-8 calcium fluorescence; vehicle wells 0%, saturating PEA agonist 100%; AID 624467; activation, % at 3 µM; 360,000 tested, 0.99% active; Q96RJ0;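 active = activation above the mean activation of all test compounds in the run plus 3 SD, cut at about 38% in these data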
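System: CHO-derived RD-HGA16 cells with stable Gα16 and human TAAR1. Times: 17-24 h plating, Fluo-8 75 min 37 °C, 30 min RT. Measured by: calcium-sensitive Fluo-8 signal, excitation 470-495, emission 515-575 nm. Read-out basis: % activation relative to PEA EC100 response. Control set: DMSO and PEA EC100. Repeats: no replicates (n 1).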
TAAR1 ag confirm – confirmation of human TAAR1 agonists; shares compounds with TAAR1 agonist; activation, % at 3 µM; CHO RD-HGA16 TAAR1, Fluo-8 calcium fluorescence; scaled: DMSO 0%, maximal phenethylamine 100%; 2,400 tested, 82% active; AID 651783;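 active = activation above a cutoff set at the run's mean compound activation plus 3 SD, cut at about 39% in these data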
Ga16 ag counter – nonselective agonism, TAAR1 counter-screen | shares compounds with TAAR1 agonist | CHO-Ga16 parental, Fluo-8 calcium fluorescence; normalized to maximal ATP response, DMSO zero | activation, % at 3 µM | 2,400 tested, 50% active | AID 651787;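 active = activation above the run cutoff, the mean activation over all tested wells plus 3 SD, cut at about 12% in these data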;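 note: 0% = DMSO wells and 100% = maximal ATP response on the peak over basal ratio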
TAAR1 desensitize – human TAAR1 agonist that also desensitizes the receptor; shares compounds with TAAR1 agonist; CHO RD-HGA16 hTAAR1, Fluo-8 calcium, beta-PEA response inhibition; inhibition, % at 3 µM; 2,400 tested, 46% active;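 active = inhibition above the run cutoff, the mean inhibition of all test compounds plus 3 SD, cut at about 49% in these data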;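 note: beta-PEA stimulus applied at its EC80; loss of beta-PEA calcium signal after compound pretreatment read as receptor desensitization; 0% = DMSO with beta-PEA at EC80 and 100% = DMSO alone without agonist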
Ga16 antag count – counter-screen for TAAR1 agonists: nonselective Ga16 antagonists | shares compounds with TAAR1 agonist | CHO-Ga16 ATP-induced calcium, Fluo-8 fluorescence | inhibition, % at 3 µM | 2,400 tested, 39% active;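 active = inhibition above the plate's mean compound inhibition plus 3 SD, computed per plate, cut at about 22% in these data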;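 note: 0% = EC80 ATP with DMSO and 100% = DMSO wells without ATP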
Numbers without * were called inactive.

What do the screens show for `CC(=O)c1ccc(S(=O)(=O)N2CCN(c3ccnc4cc(Cl)ccc34)CC2)cc1`?
TAAR1 antagonist: 47; TAAR1 agonist: 3

How did O=C(NCc1cccs1)c1cc(-c2ccccc2)on1 do in these assays?
CHO parental Ca: -6; OX1R antag-1: -3; OX1R antag-2: 5; TAAR1 antagonist: 40; GPR7 antag: -3; TAAR1 agonist: 57*; TAAR1 ag confirm: 28; Ga16 ag counter: 19*; TAAR1 desensitize: 14; Ga16 antag count: 23*

What do the screens show for `Cc1cc(NC(=O)c2cccc(S(=O)(=O)Nc3cccc(C(=O)O)c3)c2)no1`?
CHO parental Ca: -7; OX1R antag-1: 11; OX1R antag-2: -3; TAAR1 antagonist: -18; GPR7 antag: -14; TAAR1 agonist: 5

What do the screens show for `O=S(=O)(c1ccc(F)cc1)N1CCCc2nc(-c3ccccc3)ccc21`?
TAAR1 antagonist: 8; TAAR1 agonist: 0

Results for COc1ccc(C(=O)NCCS(=O)(=O)NCCc2ccccc2)cc1 ?
CHO parental Ca: -25; OX1R antag-1: -14; OX1R antag-2: 6; TAAR1 antagonist: 16; TAAR1 agonist: 48*; TAAR1 ag confirm: 72*; Ga16 ag counter: 2; TAAR1 desensitize: 33; Ga16 antag count: 6

How did CSCCC(NC(=O)c1ccccc1Br)C(=O)N1CCCC(C(F)(F)F)C1 (stereo not drawn) do in these assays?
CHO parental Ca: 1; OX1R antag-1: -30; OX1R antag-2: 24; TAAR1 antagonist: -7; GPR7 antag: -5; TAAR1 agonist: 2

What do the screens show for `O=S1(=O)CCSC[C@@H](CN2CCCC2)N1`?
TAAR1 antagonist: -29; TAAR1 agonist: 4

What do the screens show for `CC(C)[C@H](NC(=O)c1ccco1)C(=O)N(C)Cc1c(F)cccc1Cl`?
CHO parental Ca: -26; OX1R antag-1: -23; OX1R antag-2: 8; TAAR1 antagonist: -23; GPR7 antag: 5; TAAR1 agonist: 4

Results for COc1ccc(C2(C)NC(=O)N(CC(=O)c3cc(C)n(C4CC4)c3C)C2=O)cc1 (stereo not drawn) ?
CHO parental Ca: 26; OX1R antag-1: 52*; OX1R antag-2: 4; TAAR1 antagonist: 83*; TAAR1 agonist: 137*; TAAR1 ag confirm: 104*; Ga16 ag counter: 50*; TAAR1 desensitize: 48; Ga16 antag count: 26*

How did CCOC(=O)CC1C(=O)NCCN1C(=O)c1ccc(Cl)cc1Cl (stereo not drawn) do in these assays?
CHO parental Ca: -7; OX1R antag-1: -9; OX1R antag-2: -7; TAAR1 antagonist: -2; GPR7 antag: -4; TAAR1 agonist: 73*; TAAR1 ag confirm: 3; Ga16 ag counter: -1; TAAR1 desensitize: -3; Ga16 antag count: 11

What do the screens show for `CCn1cc(S(=O)(=O)NCCc2ccccc2OC)cn1`?
CHO parental Ca: -6; OX1R antag-1: -9; OX1R antag-2: 9; TAAR1 antagonist: -5; GPR7 antag: -8; TAAR1 agonist: 46*; TAAR1 ag confirm: 59*; Ga16 ag counter: 8; TAAR1 desensitize: 24; Ga16 antag count: 7

What do the screens show for `C=CCN(CC=C)S(=O)(=O)c1ccc2nc(NC(=O)C(C)C)sc2c1`?
CHO parental Ca: -20; OX1R antag-1: -2; OX1R antag-2: 31; TAAR1 antagonist: 8; GPR7 antag: 4; TAAR1 agonist: 40*; TAAR1 ag confirm: 69*; Ga16 ag counter: 31*; TAAR1 desensitize: 28; Ga16 antag count: 11

Results for CC[C@]12c3[nH]c4ccccc4c3CCN1C(=O)C(CC(=O)NCCCn1ccnc1)C[C@@H]2C(=O)N1CCN(C(=O)c2ccco2)CC1 (stereo partly drawn) ?
CHO parental Ca: -14; OX1R antag-1: 18; OX1R antag-2: 4; TAAR1 antagonist: -5; TAAR1 agonist: 7

How did CCC(NC(=O)c1cc(COc2ccc(OC)cc2Cl)on1)c1ccncc1 (stereo not drawn) do in these assays?
CHO parental Ca: -15; OX1R antag-1: -12; OX1R antag-2: 4; TAAR1 antagonist: -10; GPR7 antag: 9; TAAR1 agonist: 15

Results for O=C(Nc1ccccc1)Nc1ccc(NC(=O)c2ccccc2O)cc1 ?
CHO parental Ca: 15; OX1R antag-1: -11; OX1R antag-2: 0; TAAR1 antagonist: 81*; GPR7 antag: -2; TAAR1 agonist: 70*; TAAR1 ag confirm: 101*; Ga16 ag counter: 13*; TAAR1 desensitize: 97*; Ga16 antag count: 30*

Results for CC(C)(C)CN1CCNC(=O)C1CC(=O)NCCc1ccccc1F (stereo not drawn) ?
CHO parental Ca: -36; OX1R antag-1: -30; OX1R antag-2: 20; GPR7 antag: 6; Ga16 ag counter: 2; Ga16 antag count: 5

How did C[C@@H]1CN([C@@H](C)CO)C(=O)CCCn2nncc2CO[C@H]1CN(C)C(=O)OCc1ccccc1 do in these assays?
TAAR1 antagonist: -5; TAAR1 agonist: 4

What do the screens show for `O=C(NC(=S)NNC(=O)c1ccccc1O)c1ccccc1`?
CHO parental Ca: 12; OX1R antag-1: -10; OX1R antag-2: 7; TAAR1 antagonist: 29; GPR7 antag: -3; TAAR1 agonist: 66*; TAAR1 ag confirm: 76*; Ga16 ag counter: 66*; TAAR1 desensitize: 24; Ga16 antag count: 21

Results for Cc1nn(Cc2ccc(Cl)cc2Cl)c(C)c1NC(=O)c1sc2ccccc2c1Cl ?
CHO parental Ca: 3; OX1R antag-1: -20; OX1R antag-2: 15; TAAR1 antagonist: -7; GPR7 antag: -11; TAAR1 agonist: 4

What do the screens show for `COc1ccc2c(c1)C(SCC(=O)NCCc1ccccc1)CC(C)(C)O2` (stereo not drawn)?
CHO parental Ca: -14; OX1R antag-1: -32; OX1R antag-2: 16; TAAR1 antagonist: 61*; GPR7 antag: 4; TAAR1 agonist: 68*; TAAR1 ag confirm: 73*; Ga16 ag counter: 1; TAAR1 desensitize: 76*; Ga16 antag count: 16

What do the screens show for `O=CC1=C(c2ccccc2)Oc2ccccc2O1`?
CHO parental Ca: 10; OX1R antag-1: -4; OX1R antag-2: -2; TAAR1 antagonist: 0; GPR7 antag: 2; TAAR1 agonist: 0

How did CN(C)CCNc1ncnc2c1ncn2[C@H]1CN(CCc2ccccc2)C[C@@H](CO)O1 do in these assays?
TAAR1 antagonist: -16; TAAR1 agonist: 58*; TAAR1 ag confirm: 48*; Ga16 ag counter: -1; TAAR1 desensitize: 7; Ga16 antag count: 4
